# According to ChEMBL document CHEMBL4689842, “EUbOPEN Chemogenomics Library wave 1” (2021):
# Test system: U2OS
# Test: Multiplex assay against U2OS
# Format: toxicity, cell-based
# Conditions: human
# Summary of the method: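 Cells were classed with CellPathfinder machine-learning gating, first as Hoechst high-intensity objects or normal cells, then (normal cells) as healthy, pyknosed or fragmented nuclei, and finally (pyknosed cells) as mitotic or apoptotic. Staining of live cells at seeding used Hoechst33342, BioTracker Green Microtubule Cytoskeleton Dye, MitoTracker Red and Annexin V Alexa Fluor 680, with imaging on a CQ1 microscope at 37°C and 5% CO2 after compound addition. Tubulin, mitochondrial-mass and membrane-permeability phenotypes are per cents of healthy-nucleus cells.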
# [1] = 12 h, 1 µM, compound concentration 1 uM, replicate 1
# [2] = 12 h, 1 µM, compound concentration 1 uM, replicate 2
# [3] = 12 h, 10 µM, compound concentration 10 uM, replicate 1
# [4] = 12 h, 10 µM, compound concentration 10 uM, replicate 2
# [5] = 24 h, 1 µM, compound concentration 1 uM, replicate 1
# [6] = 24 h, 1 µM, compound concentration 1 uM, replicate 2
# [7] = 24 h, 10 µM, compound concentration 10 uM, replicate 1
# [8] = 24 h, 10 µM, compound concentration 10 uM, replicate 2
# [9] = 48 h, 1 µM, compound concentration 1 uM, replicate 1
# [10] = 48 h, 1 µM, compound concentration 1 uM, replicate 2
# [11] = 48 h, 10 µM, compound concentration 10 uM, replicate 1
# [12] = 48 h, 10 µM, compound concentration 10 uM, replicate 2
smiles,measurement,setting,value
C[C@@H](NCCCc1cccc(C(F)(F)F)c1)c1cccc2ccccc12.Cl [CINACALCET HYDROCHLORIDE],Population Fragmented Nuclei (%),[1],6%
same,Population Healthy Nuclei (%),[1],79%
same,Population Hoechst High Intensity Objects (%),[1],5%
same,Population Membrane Permeable-Phenotype (%),[1],4%
same,Population Mitochondria Different-Phenotype (%),[1],30%
same,Population Normal (%),[1],94%
same,Population Pyknosed Nuclei (%),[1],13%
same,Population Tubulin-Different-Phenotype (%),[1],40%
same,Total Cell Count,[1],184
same,Population Apoptotic (%),[2],33%
same,Population Fragmented Nuclei (%),[2],10%
same,Population Healthy Nuclei (%),[2],76%
same,Population Hoechst High Intensity Objects (%),[2],9%
same,Population Membrane Permeable-Phenotype (%),[2],11%
same,Population Mitochondria Different-Phenotype (%),[2],22%
same,Population Mitotic Cells (%),[2],66%
same,Population Normal (%),[2],90%
same,Population Pyknosed Nuclei (%),[2],12%
same,Population Tubulin-Different-Phenotype (%),[2],36%
same,Total Cell Count,[2],52
same,Population Apoptotic (%),[3],41%
same,Population Fragmented Nuclei (%),[3],14%
same,Population Healthy Nuclei (%),[3],60%
same,Population Hoechst High Intensity Objects (%),[3],9%
same,Population Membrane Permeable-Phenotype (%),[3],22%
same,Population Mitotic Cells (%),[3],58%
same,Population Normal (%),[3],90%
same,Population Pyknosed Nuclei (%),[3],24%
same,Population Tubulin-Different-Phenotype (%),[3],98%
same,Total Cell Count,[3],155
same,Population Apoptotic (%),[4],88%
same,Population Fragmented Nuclei (%),[4],20%
same,Population Healthy Nuclei (%),[4],23%
same,Population Hoechst High Intensity Objects (%),[4],7%
same,Population Membrane Permeable-Phenotype (%),[4],33%
same,Population Mitochondria Different-Phenotype (%),[4],93%
same,Population Mitotic Cells (%),[4],11%
same,Population Normal (%),[4],92%
same,Population Pyknosed Nuclei (%),[4],55%
same,Population Tubulin-Different-Phenotype (%),[4],93%
same,Total Cell Count,[4],68
same,Population Apoptotic (%),[5],29%
same,Population Fragmented Nuclei (%),[5],5%
same,Population Healthy Nuclei (%),[5],82%
same,Population Hoechst High Intensity Objects (%),[5],3%
same,Population Membrane Permeable-Phenotype (%),[5],4%
same,Population Mitochondria Different-Phenotype (%),[5],20%
same,Population Mitotic Cells (%),[5],70%
same,Population Normal (%),[5],96%
same,Population Pyknosed Nuclei (%),[5],12%
same,Population Tubulin-Different-Phenotype (%),[5],20%
same,Total Cell Count,[5],205
same,Population Apoptotic (%),[6],36%
same,Population Fragmented Nuclei (%),[6],8%
same,Population Healthy Nuclei (%),[6],69%
same,Population Hoechst High Intensity Objects (%),[6],7%
same,Population Membrane Permeable-Phenotype (%),[6],5%
same,Population Mitochondria Different-Phenotype (%),[6],26%
same,Population Mitotic Cells (%),[6],63%
same,Population Normal (%),[6],92%
same,Population Pyknosed Nuclei (%),[6],22%
same,Population Tubulin-Different-Phenotype (%),[6],17%
same,Total Cell Count,[6],53
same,Population Apoptotic (%),[7],72%
same,Population Fragmented Nuclei (%),[7],14%
same,Population Healthy Nuclei (%),[7],51%
same,Population Hoechst High Intensity Objects (%),[7],6%
same,Population Membrane Permeable-Phenotype (%),[7],46%
same,Population Mitochondria Different-Phenotype (%),[7],97%
same,Population Mitotic Cells (%),[7],28%
same,Population Normal (%),[7],93%
same,Population Pyknosed Nuclei (%),[7],34%
same,Population Tubulin-Different-Phenotype (%),[7],100%
same,Total Cell Count,[7],157
same,Population Apoptotic (%),[8],92%
same,Population Fragmented Nuclei (%),[8],15%
same,Population Healthy Nuclei (%),[8],32%
same,Population Hoechst High Intensity Objects (%),[8],24%
same,Population Membrane Permeable-Phenotype (%),[8],52%
same,Population Mitochondria Different-Phenotype (%),[8],88%
same,Population Mitotic Cells (%),[8],7%
same,Population Normal (%),[8],75%
same,Population Pyknosed Nuclei (%),[8],51%
same,Population Tubulin-Different-Phenotype (%),[8],82%
same,Total Cell Count,[8],69
same,Population Apoptotic (%),[9],38%
same,Population Fragmented Nuclei (%),[9],8%
same,Population Healthy Nuclei (%),[9],80%
same,Population Hoechst High Intensity Objects (%),[9],2%
same,Population Membrane Permeable-Phenotype (%),[9],3%
same,Population Mitochondria Different-Phenotype (%),[9],11%
same,Population Mitotic Cells (%),[9],61%
same,Population Normal (%),[9],97%
same,Population Pyknosed Nuclei (%),[9],11%
same,Population Tubulin-Different-Phenotype (%),[9],16%
same,Total Cell Count,[9],293
same,Population Apoptotic (%),[10],54%
same,Population Fragmented Nuclei (%),[10],14%
same,Population Healthy Nuclei (%),[10],70%
same,Population Hoechst High Intensity Objects (%),[10],6%
same,Population Membrane Permeable-Phenotype (%),[10],8%
same,Population Mitochondria Different-Phenotype (%),[10],18%
same,Population Mitotic Cells (%),[10],45%
same,Population Normal (%),[10],93%
same,Population Pyknosed Nuclei (%),[10],15%
same,Population Tubulin-Different-Phenotype (%),[10],12%
same,Total Cell Count,[10],75
same,Population Apoptotic (%),[11],70%
same,Population Fragmented Nuclei (%),[11],26%
same,Population Healthy Nuclei (%),[11],33%
same,Population Hoechst High Intensity Objects (%),[11],7%
same,Population Membrane Permeable-Phenotype (%),[11],58%
same,Population Mitochondria Different-Phenotype (%),[11],96%
same,Population Mitotic Cells (%),[11],29%
same,Population Normal (%),[11],92%
same,Population Pyknosed Nuclei (%),[11],39%
same,Population Tubulin-Different-Phenotype (%),[11],98%
same,Total Cell Count,[11],176
same,Population Apoptotic (%),[12],91%
same,Population Fragmented Nuclei (%),[12],18%
same,Population Healthy Nuclei (%),[12],35%
same,Population Hoechst High Intensity Objects (%),[12],22%
same,Population Membrane Permeable-Phenotype (%),[12],78%
same,Population Mitochondria Different-Phenotype (%),[12],89%
same,Population Mitotic Cells (%),[12],8%
same,Population Normal (%),[12],77%
same,Population Pyknosed Nuclei (%),[12],45%
same,Population Tubulin-Different-Phenotype (%),[12],94%
same,Total Cell Count,[12],68
